Screening results: PubChem BioAssay, Columbia University Molecular Screening Center
The sample as a whole holds a higher share of hits than the screen did.
INS promoter act: TRM-6 insulin promoter activation; AID 1296; 130,000 compounds, 0.81% hits; TRM-6 cells (human fetal islet line), insulin promoter eGFP reporter, imaging; plate-scaled: unstimulated 0, stimulated control 100; activation, % at 2 µM;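 active = activation at 2 µM above a set limit, confirmed on inspection of the cell images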;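 also: share of cells whose green reporter signal exceeds an intensity cutoff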
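Material: TRM-6 insulin promoter–eGFP reporter cells. Buffer or medium: Low-glucose (5.5 mM) medium with tamoxifen. Probe or stimulus: tamoxifen at 0.75 µM added at seeding for reporter induction. Times: tamoxifen pre-incubation 15 h overnight, then compound exposure 48 h at 37 °C. Detection: high-content imaging of fixed cells with Hoechst nuclear stain.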
A number is an active result; i = inactive.

SMILES	INS promoter act
Cc1nn(Cc2ccc(C(=O)Nc3ccc(Br)c4cccnc34)o2)c(C)c1Br	i
Cc1ccc(S(=O)(=O)N2CCOCC2)cc1C(=O)Nc1c(C)n(C)n(-c2ccccc2)c1=O	i
O=[N+]([O-])c1cc(Cl)cc(C2=NCCN2)c1	i
O=C(Nc1cccc([N+](=O)[O-])c1)c1ccc2c(c1)OCCO2	i
Cc1c(=O)n(OCc2cccc(F)c2)c2ccccc2[n+]1[O-]	132.4
Oc1ccc(CN2CCCCC2)c2cccnc12	i
CCOC(=O)c1cccc(NC(=O)Cn2c(CC(=O)N3CCCC3)nc3ccccc32)c1	i
ON1C(c2ccccc2C(F)(F)F)N(O)[C@H]2CCCC[C@H]21 (some centres undefined)	i
Cc1csc(NS(=O)(=O)c2cccc([N+](=O)[O-])c2)n1	i
O=C(NCCO)C1(c2ccc(Cl)cc2)CCCC1	i
CC(=O)c1cn(CC(=O)Nc2ccc(C)c(C)c2)c2ccccc12	533.3
O=C(CN1CCCc2ccccc21)NCc1ccc2c(c1)OCO2	i
O=C(Nn1c(Cc2cccs2)nc2ccccc2c1=O)c1ccc(F)c(F)c1	419
Clc1cccc(N2CCN(c3nnnn3-c3ccccc3)CC2)c1	i
N/C(COc1ccccc1)=N\NS(=O)(=O)c1ccccc1	i
O=C(Nc1sc2c(c1C(=O)N1CCOCC1)CCCCC2)c1cccnc1	i
COc1cc(NC(=S)N2CCC(C(O)(c3ccccc3)c3ccccc3)CC2)cc(OC)c1	i
O=C(CSc1nnc(-c2cc3ccccc3cc2O)n1Cc1ccco1)c1ccc(F)cc1	i
CCCOC(=O)c1c(NC(=O)C2CCCO2)sc(C(=O)OC)c1C (centres undefined)	567
O=C(CSc1ccc(-c2cccc([N+](=O)[O-])c2)nn1)NCc1ccccc1	265.7
CCCCN(CC)CCCNC(=O)C1CCN(c2ncnc3c2sc2cccc(F)c23)CC1	i
Cc1ccc(N(C(=O)Cn2nnc3ccccc32)C(C(=O)NCc2ccco2)c2ccc(C)o2)cc1 (centres undefined)	i
O=C(O)c1ccccc1S(=O)(=O)NCC(O)COc1ccc(Br)cc1 (centres undefined)	i
O=C(NCc1ccco1)C1CN(S(=O)(=O)c2ccccc2)CCN1S(=O)(=O)c1ccccc1 (centres undefined)	i
O=C(NCCc1ccccn1)C1CCN(S(=O)(=O)c2ccc3ccccc3c2)CC1	i
SMILES	INS promoter act
O=S(=O)(c1ccc(Br)s1)N1CCN(c2ccccc2)CC1	575.0
CCCCN1C(=O)C2(NNc3ccccc3O2)c2ccccc21 (centres undefined)	170
CCOc1cc(S(=O)(=O)NC2CCCCCC2)ccc1F	420.0
O=C(COC(=O)c1cccnc1Cl)c1ccccc1	i
Cc1sc2ncn(Cc3ccccc3F)c(=O)c2c1C	i
Cc1cc(C(=O)CSc2nnc(-c3cccnc3)n2-c2ccccc2F)c(C)n1CC1CCCO1 (centres undefined)	91
S=c1[nH]nc(Cc2cccc3ccccc23)n1-c1ccccc1	i
Cc1ccccc1CC1(CO)CCCN(C(=O)c2ccc3ncccc3c2)C1 (centres undefined)	227.8
COc1ccc(/C=N/Nc2cn[nH]c(=O)c2Cl)cc1	i
Cc1ccc(NC(=O)/C=C/c2ccc([N+](=O)[O-])s2)c(C)c1	i
Nc1nncn1C(=O)c1c(Cl)cccc1Cl	444
O=C(NC1CCCC1)C(c1cccs1)N(CC1CCCO1)C(=O)Cc1cccs1 (centres undefined)	i
CCOC(=O)C(C)Oc1ccc(C2NC(=O)NC(C)=C2C(=O)Nc2ccccc2C)cc1 (centres undefined)	i
CCOc1ccc(CCNC(=O)C(CCC(N)=O)NC(=O)OCc2ccccc2)cc1OCC (centres undefined)	229
c1ccc(-c2csc3ncnc(N4CCc5ccccc5C4)c23)cc1	i
Cc1oc2cc3c(C(=O)N4CCN(c5ccccc5)CC4)c(C)oc3cc2c1C(=O)N1CCN(c2ccccc2)CC1	i
CCOc1ccc(CCNC(=O)COC(=O)c2ccco2)cc1OCC	i
O=CN1CCN(C(C(=O)NC2CCCC2)c2ccc(Cl)cc2)CC1 (centres undefined)	i
CC1(C)Cc2nc(N)c(C(=O)NCCO)cc2CO1	i
CC(C)c1cc(NC(=O)CCl)on1	i
Cc1c(/C(O)=C2/C(=O)C(=O)N(CCN3CCOCC3)C2c2ccccn2)cnn1-c1ccccc1 (centres undefined)	i
O=C(COC(=O)Cc1ccsc1)NC1CCCCCC1	i
CCOc1cc(S(=O)(=O)Nc2ccccn2)ccc1F	464.3
O=C(CSc1nccc(=O)[nH]1)Nc1ccc(Br)c(Cl)c1	i
Cc1cc2c(c(SCC#N)n1)C(=O)OC2	i
SMILES	INS promoter act
N#Cc1c2c(nc(N)c1-c1ccccc1)CCCCC2	i
Cc1cccc(NCC(=O)N/N=C/c2cccc(Br)c2)c1	i
CCOC(=O)C1C(=O)CC(C)(O)C(C(=O)OCC)C1c1ccc(C)s1 (centres undefined)	i
O=C(Nc1ccccc1)/C(=C\c1cccs1)NC(=O)c1ccccc1	i
CCN(CC)C(=O)C(C(=O)c1cccc([N+](=O)[O-])c1)n1cc(Cl)ccc1=O (centres undefined)	i
CC(C)(C)NC(=O)C(=O)NCCC1=CCCCC1	i
